This passage reports Kinact and Ki results from ChEMBL document CHEMBL1138650, “Inactivation of human S-adenosylhomocysteine hydrolase by covalent labeling of cysteine 195 with thionucleoside derivatives” (Bioorg Med Chem Lett, 2004).

The target in one experiment is T1, Adenosylhomocysteinase (Homo sapiens, UniProt P23526). The experiment can be described thus: Inactivation rate constant for human placental S-adenosyl-homocysteine hydrolase. In short, it runs like this: (§1)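 Recombinant human placental enzyme, purified to homogeneity, at 2 µM, preincubated at 37°C with inhibitor at various concentrations and times in 20 mM potassium phosphate pH 7.5, 1 mM EDTA. Ki and kinact come from a double reciprocal plot of pseudo-first-order inactivation rate versus 1/[I].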
Target sequence in this assay (P23526 2-432 limits assumed): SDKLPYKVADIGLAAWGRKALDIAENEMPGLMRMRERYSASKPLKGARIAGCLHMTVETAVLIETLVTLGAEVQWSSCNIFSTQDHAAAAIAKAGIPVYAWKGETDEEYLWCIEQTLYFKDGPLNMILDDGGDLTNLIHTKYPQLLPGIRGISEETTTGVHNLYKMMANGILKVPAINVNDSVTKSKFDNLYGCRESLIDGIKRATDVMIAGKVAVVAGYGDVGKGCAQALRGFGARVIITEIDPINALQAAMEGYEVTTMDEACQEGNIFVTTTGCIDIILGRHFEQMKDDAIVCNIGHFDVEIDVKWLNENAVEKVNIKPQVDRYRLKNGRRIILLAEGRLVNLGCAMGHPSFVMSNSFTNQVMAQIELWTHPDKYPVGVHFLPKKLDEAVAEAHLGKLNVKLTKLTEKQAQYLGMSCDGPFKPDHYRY
`Nc1ncnc2c1ncn2C1O[C@H](CS)[C@@H](O)[C@H]1O` (stereo not given in full) displayed a Kinact of 0.04 min⁻¹.
In turn, `Nc1ncnc2c1ncn2C1O[C@H]([C@H]2CS2)[C@@H](O)[C@H]1O` (stereo not given in full) yielded a Kinact of 0.03 min⁻¹.
Same read-out and setting: the figure for `Nc1ncnc2c1ncn2C1O[C@@H](CSSC[C@H]2OC(n3cnc4c(N)ncnc43)[C@H](O)[C@@H]2O)[C@H](O)[C@@H]1O` (stereo not given in full) is 0.05 min⁻¹; for `CSSC[C@H]1OC(n2cnc3c(N)ncnc32)[C@H](O)[C@@H]1O` (stereo not given in full) it is 0.05 min⁻¹.
The same measure, in the same setting: to `Nc1ncnc2c1ncn2C1OC([C@@H]2CS2)[C@@H](O)[C@H]1O` (single isomer, unassigned) belongs 0.1 min⁻¹.

The target in a further experiment is T1, Adenosylhomocysteinase. The experiment can be described thus: Binding affinity for human placental S-adenosyl-homocysteine hydrolase. In short, it runs like this: as §1
Target sequence in this assay (P23526 whole entry): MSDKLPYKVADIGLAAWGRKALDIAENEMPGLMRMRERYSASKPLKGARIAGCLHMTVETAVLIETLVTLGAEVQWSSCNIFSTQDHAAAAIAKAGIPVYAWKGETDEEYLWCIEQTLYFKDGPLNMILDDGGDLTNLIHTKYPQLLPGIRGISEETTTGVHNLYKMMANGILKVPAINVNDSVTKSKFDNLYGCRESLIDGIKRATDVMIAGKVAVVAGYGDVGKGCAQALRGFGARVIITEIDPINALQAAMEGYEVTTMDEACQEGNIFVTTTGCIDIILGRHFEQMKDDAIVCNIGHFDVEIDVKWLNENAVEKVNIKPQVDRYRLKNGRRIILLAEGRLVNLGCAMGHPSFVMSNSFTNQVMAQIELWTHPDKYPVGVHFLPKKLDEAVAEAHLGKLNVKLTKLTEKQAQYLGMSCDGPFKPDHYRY
`Nc1ncnc2c1ncn2C1O[C@H](CS)[C@@H](O)[C@H]1O` (stereo not given in full) returned a Ki of 4 µM.
The same measure, in the same setting: the figure for `Nc1ncnc2c1ncn2C1O[C@H]([C@H]2CS2)[C@@H](O)[C@H]1O` (stereo not given in full) is 50 µM; for `Nc1ncnc2c1ncn2C1O[C@@H](CSSC[C@H]2OC(n3cnc4c(N)ncnc43)[C@H](O)[C@@H]2O)[C@H](O)[C@@H]1O` (stereo not given in full) it is 96 µM; for `CSSC[C@H]1OC(n2cnc3c(N)ncnc32)[C@H](O)[C@@H]1O` (stereo not given in full) it is 19 µM.
On to `Nc1ncnc2c1ncn2C1OC([C@@H]2CS2)[C@@H](O)[C@H]1O` (single isomer, unassigned), for which the Ki turned out to be 105 µM.
